Measured values taken from PMC7396739 (Drug Design, Development and Therapy, 2020).

Tests used:
[1] = rats; cited from earlier work
[2] = Determination of saturated solubility of ASDs in distilled water; assay type: physicochemical; conditions: 37±0.5°C, 48 h, drug:Soluplus 1:10 w/w, Figure 5A
In short: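 Solid dispersions were made by co-precipitation from anhydrous ethanol, freeze-drying from 2% ethanol (−40°C 8 h, then −45°C 24 h), or microwave (700 W, 10 min) with liquid-nitrogen quench. Products were ground and sieved (60 mesh). Excess material was shaken in 5 mL water, then filtered (0.45 µm). Concentration was measured by HPLC (C18, acetonitrile-water 84:16, 203 nm).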

[3] = Crystallization inhibition of excipients; assay type: physicochemical; conditions: after 5 min
In short: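 Supersaturated stock (27 mg test compound in 5 mL 95% ethanol) added rapidly to 900 mL water, here with no excipient (control), at 37°C and 50 r/min. 5 mL samples were taken at 5–240 min and replaced with drug-free medium. Samples were filtered (0.22 µm) and assayed by HPLC (C18, acetonitrile-water 84:16, 1 mL/min, 203 nm). Run in triplicate.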

solubility [2]: lower than the detection limit
concentration of Dio in dissolution medium without excipient [3]: lower than the detection limit
SMILES: C[C@@H]1CC[C@@]2(OC1)O[C@H]1C[C@H]3[C@@H]4CC=C5C[C@@H](O)CC[C@]5(C)[C@H]4CC[C@]3(C)[C@H]1[C@@H]2C [Dio, diosgenin]
absolute bioavailability [1]: about 7%
